System: U2OS
Test: Multiplex assay against U2OS
Type: toxicity, cell-based
Settings: human
Outline: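 With compound added, live cells were imaged on a CQ1 microscope at 37°C and 5% CO2; staining with Hoechst33342, BioTracker Green Microtubule Cytoskeleton Dye, MitoTracker Red and Annexin V Alexa Fluor 680 had been done at seeding. The CellPathfinder machine-learning gating scheme split cells into Hoechst high-intensity objects or normal cells, normal cells into healthy, pyknosed or fragmented nuclei, and pyknosed cells into mitotic or apoptotic. The tubulin, mitochondrial-mass and membrane-permeability phenotypes are per cents of healthy-nucleus cells.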

[1] = 12 h, 1 µM, compound concentration 1 uM, replicate 1
[2] = 12 h, 1 µM, compound concentration 1 uM, replicate 2
[3] = 12 h, 10 µM, compound concentration 10 uM, replicate 1
[4] = 12 h, 10 µM, compound concentration 10 uM, replicate 2
[5] = 24 h, 1 µM, compound concentration 1 uM, replicate 1
[6] = 24 h, 1 µM, compound concentration 1 uM, replicate 2
[7] = 24 h, 10 µM, compound concentration 10 uM, replicate 1
[8] = 24 h, 10 µM, compound concentration 10 uM, replicate 2
[9] = 48 h, 1 µM, compound concentration 1 uM, replicate 1
[10] = 48 h, 1 µM, compound concentration 1 uM, replicate 2
[11] = 48 h, 10 µM, compound concentration 10 uM, replicate 1
[12] = 48 h, 10 µM, compound concentration 10 uM, replicate 2

CCC(=O)OCC(=O)[C@@]1(OC(=O)CC)[C@@H](C)C[C@H]2[C@@H]3CCC4=CC(=O)C=C[C@]4(C)[C@@]3(Cl)[C@@H](O)C[C@@]21C [BECLOMETHASONE DIPROPIONATE]
Population Apoptotic (%) [1]: 84% | Population Fragmented Nuclei (%) [1]: 23% | Population Healthy Nuclei (%) [1]: 64% | Population Hoechst High Intensity Objects (%) [1]: 1% | Population Membrane Permeable-Phenotype (%) [1]: 11% | Population Mitochondria Different-Phenotype (%) [1]: 4% | Population Mitotic Cells (%) [1]: 15% | Population Normal (%) [1]: 98% | Population Pyknosed Nuclei (%) [1]: 12% | Population Tubulin-Different-Phenotype (%) [1]: 6% | Total Cell Count [1]: 160 | Population Apoptotic (%) [2]: 71% | Population Fragmented Nuclei (%) [2]: 18% | Population Healthy Nuclei (%) [2]: 75% | Population Hoechst High Intensity Objects (%) [2]: 0% | Population Membrane Permeable-Phenotype (%) [2]: 13% | Population Mitochondria Different-Phenotype (%) [2]: 8% | Population Mitotic Cells (%) [2]: 28% | Population Normal (%) [2]: 99% | Population Pyknosed Nuclei (%) [2]: 6% | Population Tubulin-Different-Phenotype (%) [2]: 4% | Total Cell Count [2]: 111 | Population Apoptotic (%) [3]: 65% | Population Fragmented Nuclei (%) [3]: 42% | Population Healthy Nuclei (%) [3]: 40% | Population Hoechst High Intensity Objects (%) [3]: 4% | Population Membrane Permeable-Phenotype (%) [3]: 67% | Population Mitochondria Different-Phenotype (%) [3]: 73% | Population Mitotic Cells (%) [3]: 34% | Population Normal (%) [3]: 95% | Population Pyknosed Nuclei (%) [3]: 17% | Population Tubulin-Different-Phenotype (%) [3]: 80% | Total Cell Count [3]: 176 | Population Apoptotic (%) [4]: 68% | Population Fragmented Nuclei (%) [4]: 12% | Population Healthy Nuclei (%) [4]: 69% | Population Membrane Permeable-Phenotype (%) [4]: 48% | Population Mitochondria Different-Phenotype (%) [4]: 97% | Population Mitotic Cells (%) [4]: 31% | Population Pyknosed Nuclei (%) [4]: 18% | Population Tubulin-Different-Phenotype (%) [4]: 97% | Total Cell Count [4]: 109 | Population Apoptotic (%) [5]: 78% | Population Fragmented Nuclei (%) [5]: 21% | Population Healthy Nuclei (%) [5]: 67% | Population Hoechst High Intensity Objects (%) [5]: 2% | Population Membrane Permeable-Phenotype (%) [5]: 2% | Population Mitochondria Different-Phenotype (%) [5]: 4% | Population Mitotic Cells (%) [5]: 21% | Population Normal (%) [5]: 97% | Population Pyknosed Nuclei (%) [5]: 10% | Population Tubulin-Different-Phenotype (%) [5]: 1% | Total Cell Count [5]: 217 | Population Apoptotic (%) [6]: 87% | Population Fragmented Nuclei (%) [6]: 15% | Population Healthy Nuclei (%) [6]: 71% | Population Hoechst High Intensity Objects (%) [6]: 0% | Population Membrane Permeable-Phenotype (%) [6]: 6% | Population Mitochondria Different-Phenotype (%) [6]: 5% | Population Mitotic Cells (%) [6]: 12% | Population Normal (%) [6]: 99% | Population Pyknosed Nuclei (%) [6]: 13% | Population Tubulin-Different-Phenotype (%) [6]: 3% | Total Cell Count [6]: 123 | Population Apoptotic (%) [7]: 74% | Population Fragmented Nuclei (%) [7]: 35% | Population Healthy Nuclei (%) [7]: 45% | Population Hoechst High Intensity Objects (%) [7]: 3% | Population Membrane Permeable-Phenotype (%) [7]: 40% | Population Mitochondria Different-Phenotype (%) [7]: 72% | Population Mitotic Cells (%) [7]: 25% | Population Normal (%) [7]: 96% | Population Pyknosed Nuclei (%) [7]: 18% | Population Tubulin-Different-Phenotype (%) [7]: 66% | Total Cell Count [7]: 174 | Population Apoptotic (%) [8]: 64% | Population Fragmented Nuclei (%) [8]: 12% | Population Healthy Nuclei (%) [8]: 69% | Population Hoechst High Intensity Objects (%) [8]: 9% | Population Membrane Permeable-Phenotype (%) [8]: 43% | Population Mitochondria Different-Phenotype (%) [8]: 86% | Population Mitotic Cells (%) [8]: 35% | Population Normal (%) [8]: 90% | Population Pyknosed Nuclei (%) [8]: 17% | Population Tubulin-Different-Phenotype (%) [8]: 76% | Total Cell Count [8]: 106 | Population Apoptotic (%) [9]: 91% | Population Fragmented Nuclei (%) [9]: 22% | Population Healthy Nuclei (%) [9]: 68% | Population Hoechst High Intensity Objects (%) [9]: 2% | Population Membrane Permeable-Phenotype (%) [9]: 5% | Population Mitochondria Different-Phenotype (%) [9]: 2% | Population Mitotic Cells (%) [9]: 8% | Population Normal (%) [9]: 97% | Population Pyknosed Nuclei (%) [9]: 9% | Population Tubulin-Different-Phenotype (%) [9]: 2% | Total Cell Count [9]: 268 | Population Apoptotic (%) [10]: 85% | Population Fragmented Nuclei (%) [10]: 10% | Population Healthy Nuclei (%) [10]: 75% | Population Membrane Permeable-Phenotype (%) [10]: 8% | Population Mitochondria Different-Phenotype (%) [10]: 5% | Population Mitotic Cells (%) [10]: 14% | Population Pyknosed Nuclei (%) [10]: 14% | Population Tubulin-Different-Phenotype (%) [10]: 3% | Total Cell Count [10]: 152 | Population Apoptotic (%) [11]: 80% | Population Fragmented Nuclei (%) [11]: 36% | Population Healthy Nuclei (%) [11]: 47% | Population Hoechst High Intensity Objects (%) [11]: 4% | Population Membrane Permeable-Phenotype (%) [11]: 20% | Population Mitochondria Different-Phenotype (%) [11]: 26% | Population Mitotic Cells (%) [11]: 20% | Population Normal (%) [11]: 95% | Population Pyknosed Nuclei (%) [11]: 15% | Population Tubulin-Different-Phenotype (%) [11]: 14% | Total Cell Count [11]: 199 | Population Apoptotic (%) [12]: 70% | Population Fragmented Nuclei (%) [12]: 21% | Population Healthy Nuclei (%) [12]: 65% | Population Hoechst High Intensity Objects (%) [12]: 6% | Population Membrane Permeable-Phenotype (%) [12]: 16% | Population Mitochondria Different-Phenotype (%) [12]: 36% | Population Mitotic Cells (%) [12]: 29% | Population Normal (%) [12]: 93% | Population Pyknosed Nuclei (%) [12]: 13% | Population Tubulin-Different-Phenotype (%) [12]: 10% | Total Cell Count [12]: 131

— ChEMBL document CHEMBL5058577, “EUbOPEN Chemogenomics Library 2 (Multiplex)” (2022)
